Laboratory results as given in ChEMBL document CHEMBL2396596, “Anthraquinone derivatives from Rumex plants and endophytic Aspergillus fumigatus and their effects on diabetic nephropathy” (Bioorg Med Chem Lett, 2013).
Active and inactive are the calls of the source. The calls are words filed in the database; no cut-off is given here.

Tests used:
[1] = Antidiabetic nephropathic activity in rat HBZY-1 cells assessed as inhibition of high concentration glucose-induced IL-6 production at 10 uM treated 1 hr before glucose challenge measured after 24 hrs by ELISA; format: functional, cell-based
Method in brief: (§1)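 HBZY-1 rat mesangial cells (passages 3–10) were grown in DMEM with 5.6 mM glucose, 20% FCS and 10 mM HEPES. At 80% confluence they were arrested in 0.5% FCS for 24 h, then pretreated with compound for 1 h and stimulated with high glucose (25 mM) for 24 h. Supernatant IL-6, fibronectin or collagen IV was measured by sandwich ELISA, normalized to total cell protein (BCA), and compared by ANOVA.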

[2] = Cytotoxicity against rat HBZY-1 cells assessed as cell viability at 10 uM after 48 hrs by MTT assay; format: cell-based; conditions: hbzy-1, 48 h
Method in brief: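 Cells were seeded at 10⁴ per well and held in serum-free medium for 24 h. They were exposed to compound at 10 μM, or left without it, for 48 h. MTT (5 mg/mL stock) was added for 4 h at 37 °C, the formazan was dissolved in DMSO, and A570 was read. Values were normalized to control-medium cells.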

[3] = Antidiabetic nephropathic activity in rat HBZY-1 cells assessed as inhibition of high concentration glucose-induced fibronectin production at 10 uM treated 1 hr before glucose challenge measured after 24 hrs by ELISA; format: functional, cell-based; method in brief: as §1
[4] = Antidiabetic nephropathic activity in rat HBZY-1 cells assessed as inhibition of high concentration glucose-induced collagen-4 production at 10 uM treated 1 hr before glucose challenge measured after 24 hrs by ELISA; format: functional, cell-based; method in brief: as §1
[5] = Antidiabetic nephropathic activity in rat HBZY-1 cells assessed as inhibition of high concentration glucose-induced IL-6 production at 88 uM treated 1 hr before glucose challenge measured after 24 hrs by ELISA; format: functional, cell-based
[6] = Antidiabetic nephropathic activity in rat HBZY-1 cells assessed as inhibition of high concentration glucose-induced IL-6 production at 35 uM treated 1 hr before glucose challenge measured after 24 hrs by ELISA; format: functional, cell-based; method in brief: as §1

For `Cc1cc(O)c2c(c1)C(=O)c1cc(O)cc(O[C@@H]3O[C@H](CO)[C@@H](O)[C@H](O)[C@H]3O)c1C2=O`, the inhibition [1] was “Active”.
In the case of `COC(=O)c1c(OC)c(O)cc(OC)c1C(=O)c1c(O)cc(C)cc1OC` [ASPERFUMIN], the Activity [2] is reported as “Non-toxic”, the inhibition [3] is reported as “Active” and the inhibition [4] is reported as “Active”. For the same compound, the inhibition [1] was “Active”.
For `COC(=O)C1=CC(=O)C=C(OC)C12Oc1cc(C)cc(OC)c1C2=O` (stereo unspecified) [TRYPACIDIN], the Activity [2] was “Non-toxic”, the inhibition [3] was “Active” and the inhibition [4] was “Active”. For the same compound, the inhibition [1] was “Active”.
For `COC(=O)c1cc(O)cc(OC)c1C(=O)c1c(O)cc(C)cc1OC`, the Activity [2] was “Non-toxic”, the inhibition [3] was “Active” and the inhibition [4] was “Active”. For the same compound, the inhibition [1] was “Active”.
In the case of `COc1cc(O)c2c(c1)[C@@](O)([C@@H]1O[C@H](CO)[C@@H](O)[C@H](O)[C@H]1O)c1cc(C)cc(O)c1C2=O`, the Activity [2] is reported as “Non-toxic”, the inhibition [3] is reported as “Active” and the inhibition [4] is reported as “Active”. For the same compound, the inhibition [1] was “Active”.
In the case of `Cc1cc(O)c2c(c1)C(=O)c1cc(O)cc(O)c1C2=O` [EMODIN], the Activity [2] is reported as “Non-toxic”, the inhibition [3] is reported as “Active” and the inhibition [4] is reported as “Active”. The inhibition [1] was “Active”.
With `COc1cc(C)cc2c1C(=O)c1c(O)cc(O)cc1C2=O` the inhibition [1] was “Active”.
With `O=C(O)c1cc(O)c2c(c1)C(=O)c1cccc(O)c1C2=O` the inhibition [5] was “Active” and the inhibition [6] was “inactive”.
For `Cc1cc(O[C@@H]2O[C@H](CO)[C@@H](O)[C@H](O)[C@H]2O)c(C(=O)c2c(O)cccc2O)c(C(=O)O)c1`, the Activity [2] was “Non-toxic”, the inhibition [3] was “Active” and the inhibition [4] was “Active”. The inhibition [1] was “Active”.
In the case of `COc1cc(O)cc2c1C(=O)c1c(O)cc(C)cc1C2=O` [QUESTIN], the Activity [2] is reported as “Non-toxic”, the inhibition [3] is reported as “Active” and the inhibition [4] is reported as “Active”. For the same compound, the inhibition [1] was “Active”.
For `COc1cc(O)c2c(c1)[C@](O)([C@@H]1O[C@H](CO)[C@@H](O)[C@H](O)[C@H]1O)c1cc(C)cc(O)c1C2=O`, the inhibition [1] was “Active”.
In the case of `O=C1c2cccc(O)c2C(=O)c2c(O)cc(CO)cc21`, the inhibition [1] is reported as “Active”.
In the case of `CC(=O)OC[C@H]1O[C@@H](Oc2cc(O)cc3c2C(=O)c2c(O)cc(C)cc2C3=O)[C@H](O)[C@@H](O)[C@@H]1O`, the inhibition [1] is reported as “Active”.
With `COc1cc(O)c2c(c1)C(=O)c1cc(C)cc(O)c1C2=O` [PHYSCION] the Activity [2] was “Non-toxic”, the inhibition [3] was “Active” and the inhibition [4] was “Active”. The inhibition [1] was “Active”.
With `Cc1cc(O)c2c(c1)[C@@](O)([C@@H]1O[C@H](CO)[C@@H](O)[C@H](O)[C@H]1O)c1cc(O)cc(O)c1C2=O` the Activity [2] was “Non-toxic”, the inhibition [3] was “Active” and the inhibition [4] was “Active”.
For `Cc1cc(O)c2c(c1)C(=O)c1cccc(O)c1C2=O` [CHRYSOPHANOL], the Activity [2] was “Non-toxic”, the inhibition [3] was “Active” and the inhibition [4] was “Active”. The inhibition [1] was “Active”.
